A value given as a limit tells only on which side of the number the result lay.

Assay [1] concerns the target T1, WT SaPC (Staphylococcus aureus, UniProt A0A0H3JRU9). As to the kind of experiment: Pyruvate carboxylation assay. Type of assay: biochemical. As to conditions: for increase of apparent Ka in the presence of L-aspartate: 20 mM L-aspartate vs none; for ratio (Ka CoA / Ka acetyl-CoA): discrimination of acetyl-CoA over CoA; for EC50: Ka (apparent activation constant).
Assay [2] addresses T2, K46A SaPC (Staphylococcus aureus, UniProt A0A0H3JRU9, K46A). In words: Pyruvate carboxylation assay. The format is biochemical. The note with it: for ratio (Ka CoA / Ka acetyl-CoA): discrimination of acetyl-CoA over CoA.
Assay [3] deals with T3, E418A SaPC (Staphylococcus aureus, UniProt A0A0H3JRU9, E418A). In words: Pyruvate carboxylation assay. The note with it: up to 4 mM acetyl-CoA and 30 mM CoA. The format is biochemical.
In assay [4] the target is T4, R21A SaPC (Staphylococcus aureus, UniProt A0A0H3JRU9, R21A). In words: Pyruvate carboxylation assay. The format is biochemical. As to conditions: for ratio (Ka CoA / Ka acetyl-CoA): discrimination of acetyl-CoA over CoA.
Assay [5] has as its target T5, K411A SaPC (Staphylococcus aureus, UniProt A0A0H3JRU9, K411A). In words: Pyruvate carboxylation assay. The format is biochemical.
Assay [6] addresses T1, WT SaPC. As to the kind of experiment: ADP phosphorylation assay. The format is biochemical.
The target of assay [7] is T2, K46A SaPC. In words: ADP phosphorylation assay. The format is biochemical. As to conditions: up to 1 mM acetyl-CoA.
For assay [8], the target named is T3, E418A SaPC. As to the kind of experiment: ADP phosphorylation assay. The format is biochemical. The note with it: up to 1 mM acetyl-CoA.
In assay [9] the target is T4, R21A SaPC. As to the kind of experiment: ADP phosphorylation assay. Type of assay: biochemical. As to conditions: up to 1 mM acetyl-CoA.
Assay [10] deals with SaPC. The note with it: cited from earlier work.
In assay [11] the test system is PC. As to conditions: depends on the organism; cited from earlier work.
Assay [12] deals with T5, K411A SaPC. In words: ADP phosphorylation assay. The format is biochemical.
In assay [13] the target is T1, WT SaPC. In words: Pyruvate carboxylation inhibition assay with CT domain inhibitors. The format is biochemical. The gist of the method: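 WT SaPC (5 μg/mL) was pre-incubated with inhibitor and acetyl-CoA, and the reaction was started with 10× substrate mix (final 25 mM NaHCO3, 2.5 mM ATP, 12 mM pyruvate). MDH-coupled (10 U/mL MDH, 0.12 mM NADH); change in A340 monitored. Inhibitor 0–1 mM or 0–50 mM by compound. MDH-only controls. Triplicate; SD of three trials.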

In assay [14] the target is T4, R21A SaPC. In words: Pyruvate carboxylation inhibition assay with CT domain inhibitors. The note with it: 2.5 mM acetyl-CoA vs none. The format is biochemical.
The target in assay [15] is T2, K46A SaPC. The description is as above. Type of assay: biochemical. As to conditions: 2.5 mM acetyl-CoA vs none.
The target of assay [16] is T3, E418A SaPC. The description is as above. Type of assay: biochemical.
Where [17] appears, read: Acyl-CoA + 20 mM L-aspartate, Table 1.

On to `CC(=O)SCCNC(=O)CCNC(=O)[C@H](O)C(C)(C)COP(=O)(O)OP(=O)(O)OC[C@H]1O[C@@H](n2cnc3c(N)ncnc32)[C@H](O)[C@@H]1OP(=O)(O)O` [Acetyl-CoA], for which the “Ka (apparent activation constant)” value was 4.1 ± 0.3 µM in assay [1] (setting [17]); 1.5 ± 0.1 µM in [1] (Acyl-CoA alone, Table 1, fit to Equation 1 (3′5′ diphosphoadenosine: Equation 2)); 1.5 ± 0.1 µM in assay [1] (WT SaPC, Table 2 series); 340 ± 30 µM in [2] (K46A SaPC); 340 ± 50 µM in [4] (R21A SaPC); 5.8 ± 0.2 µM in assay [5] (K411A SaPC). Further, the “Ka (apparent activation constant)” value in assay [6] (WT SaPC, ADP phosphorylation by carbamoyl phosphate) is 15 ± 6 µM. The “h (Hill coefficient)” value stood at 3.3 ± 0.6 in assay [1] (setting [17]) and 1.5 ± 0.1 in [1] (Acyl-CoA alone, Table 1). In addition, the “increase of apparent Ka in the presence of L-aspartate” value in assay [1] (WT SaPC) is on record as ~ 4 fold. Further, the “ratio (Ka CoA / Ka acetyl-CoA)” value was 33 in assay [1] (WT SaPC); ~ 30 in assay [1] (WT SaPC, listed as acetyl-CoA); 4 in assay [2] (K46A SaPC); 4 – 5 in [2] (K46A SaPC, listed as acetyl-CoA); 5 in assay [4] (R21A SaPC); 4 – 5 in [4] (R21A SaPC, listed as acetyl-CoA). In addition, the “ratio (Ka CoA / Ka acetyl-CoA)” value in [5] (K411A SaPC, discrimination of acetyl-CoA over CoA) was determined as 17. Moreover, in assay [3], the “activation of pyruvate carboxylation” value was “unresponsive to activation”. Further, the “concentration giving slight inhibition of ADP phosphorylation” value in assay [6] (in all cases, including WT (Figure S4)) was “greater than 4 mM”. The “activation of ADP phosphorylation” value in assay [7], in assay [8] and in assay [9] was “unable to be activated” each time. Besides, the “greater affinity than CoA” value in assay [10] was ~ 100 fold. The “increase of binding affinity by the acetyl moiety” value in assay [10] was ~ 80 fold. Moreover, the results for the “increase of kcat in the presence of activator” value in assay [10] and in assay [11] were 5-10 fold and “up to 35 fold”, respectively.

`CC(C)(COP(=O)(O)OP(=O)(O)OC[C@H]1O[C@@H](n2cnc3c(N)ncnc32)[C@H](O)[C@@H]1OP(=O)(O)O)[C@@H](O)C(=O)NCCC(=O)NCCS` [CoA]: the “h (Hill coefficient)” value came to 1.8 ± 0.2 in [1] (setting [17]) and 1.4 ± 0.2 in assay [1] (Acyl-CoA alone, Table 1). Also, the 50% effective concentration (EC50) (commonly the concentration at which the effect is half-maximal) in [1] (setting [17]) stood at 130 ± 10 µM; in [1] (WT SaPC, Table 2 series), 49 ± 7 µM; in assay [2], 1500 ± 100 µM; in [4], 1800 ± 53 µM; in assay [5], 100 ± 4.8 µM; in assay [6] it was 320 ± 30 µM. The EC50 in [12] amounted to 420 ± 30 µM. The “increase of apparent Ka in the presence of L-aspartate” value in assay [1] (WT SaPC) is given as ~ 4 fold. For the same compound, the “activation of pyruvate carboxylation” value in [3] was “unresponsive to activation”.

Regarding `O=C(O)C(=O)O` [oxalate], in assay [13] (SaPC, CT domain inhibitors), the “change of potency in the presence of acetyl-CoA” value is “significantly reduced potency”. In addition, the “increase in the IC50 for oxalate inhibition” value is recorded as ~ 6 fold in assay [13] (WT SaPC, acetyl-CoA at ~7 times the Ka value (10 μM, Figure 6C)); ~ 13 fold in assay [13] (WT SaPC, in the presence of CoA (500 μM, Figure 6B)); greater than 20 fold in assay [13] (WT SaPC, saturating acetyl-CoA vs none); 8 fold in assay [14]; 8 fold in [15]. In addition, the “change of the IC50 for oxalate inhibition” value in assay [13] (WT SaPC, in the presence of L-aspartate (5 mM, Figure 6B)) is “did not alter”. Moreover, in assay [16], the “inhibition of pyruvate carboxylation” value was “inhibited”. In addition, in [16] (500 μM acetyl-CoA), the “change of inhibition in the presence of acetyl-CoA” value is “unchanged”.

The values are drawn from publication PMC10693930 (Biochemistry, 2023).
